What all share (type): functional, cell-based
The subject of experiment [1] is U2OS. The experiment is described as follows: Antitumor immunity against human U2OS cells assessed as decrease in ATP by measuring reduction in quinacrine green fluorescence intensity at 3 uM pretreated for 24 hrs by live fluorescence microscopic analysis.
The test system of experiment [2] is U2OS. The experiment can be described thus: Antitumor immunity against human U2OS cells expressing CALR-GFP fusion protein assessed as accumulation CALR-GFP fusion protein at 3 uM measured upto 24 hrs by live cell microscopic analysis.
The subject of experiment [3] is U2OS. The experiment is described as follows: Antitumor immunity against human U2OS cells expressing HMGBI-GFP fusion protein assessed as accumulation HMGBI-GFP fusion protein at 3 uM measured upto 24 hrs by live cell microscopic analysis.
Another experiment deals with MCA-205. The experiment is described as follows: Induction of B3Z T-cell activation cocultured with mouse MCA-205 cells expressing SL8 epitope assessed as increase in intron-derived SL8 antigen presentation at 2 to 10 uM measured after 18 hrs. Particulars: dose 2-10 µM. The method in brief:
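MCA205 cells transfected with YFP-Globin-SL8-intron plasmid (pCDNA3 empty-vector control). 24 h later, treated 18 h. Washed, then 5x10^4 cells co-cultured with 1x10^5 SL8/H-2Kb-specific B3Z CD8+ T-cell hybridoma for 18 h at 37 °C. Cells lysed, β-galactosidase read with 40 µM MUG substrate over 3 h at room temperature. Normalised to unspecific B3Z activation. At least three biological replicates, Student's t-test.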

Activity data for two compounds are collected here from ChEMBL document CHEMBL5154772, “Biological Investigation of a Water-Soluble Isoginkgetin-Phosphate Analogue, Targeting the Spliceosome with In Vivo Antitumor Activity” (J Med Chem, 2022).

Calls of active or inactive are those of the source. The rule behind the calls is not given here.

Consider `O=C1c2c(O)ccc(O)c2C(=O)c2c(NCCNCCO)ccc(NCCNCCO)c21`, for which the result in the experiment on U2OS [1], with U2OS [2] and with U2OS [3] was Active.

For the compound `COc1cc(-c2ccc(=O)[nH]n2)ccc1OC(F)F`, the outcome in the experiment with MCA-205 was Active.
